Active and inactive are the calls of the source. The calls are words filed in the database; no cut-off is given here.
Tests used:
[1] = target: T1, Estrogen receptor (Homo sapiens) (UniProt P03372); assay: Displacement of [3H]estradiol from human ERalpha relative to estradiol
T1 sequence (whole entry): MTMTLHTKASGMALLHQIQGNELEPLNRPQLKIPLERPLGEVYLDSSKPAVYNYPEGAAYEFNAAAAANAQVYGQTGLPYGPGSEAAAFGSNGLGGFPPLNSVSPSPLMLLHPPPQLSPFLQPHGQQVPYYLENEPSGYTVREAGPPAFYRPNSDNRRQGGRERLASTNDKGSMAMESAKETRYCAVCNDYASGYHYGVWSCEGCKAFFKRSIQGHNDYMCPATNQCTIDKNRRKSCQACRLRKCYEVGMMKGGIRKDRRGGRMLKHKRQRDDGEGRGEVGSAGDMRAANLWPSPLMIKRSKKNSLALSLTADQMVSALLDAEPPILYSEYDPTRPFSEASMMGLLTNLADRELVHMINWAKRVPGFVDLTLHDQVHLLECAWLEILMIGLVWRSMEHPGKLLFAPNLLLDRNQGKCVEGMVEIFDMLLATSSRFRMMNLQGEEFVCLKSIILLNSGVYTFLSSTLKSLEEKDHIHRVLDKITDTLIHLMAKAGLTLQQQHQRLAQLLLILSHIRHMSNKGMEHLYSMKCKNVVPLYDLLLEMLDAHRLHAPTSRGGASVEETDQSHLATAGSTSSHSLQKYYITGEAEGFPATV

[2] = target: Estrogen receptor beta (Homo sapiens) (UniProt Q92731); assay: Displacement of [3H]estradiol from human ERbeta relative to estradiol
Sequence of Estrogen receptor beta (Homo sapiens) (Q92731 whole entry): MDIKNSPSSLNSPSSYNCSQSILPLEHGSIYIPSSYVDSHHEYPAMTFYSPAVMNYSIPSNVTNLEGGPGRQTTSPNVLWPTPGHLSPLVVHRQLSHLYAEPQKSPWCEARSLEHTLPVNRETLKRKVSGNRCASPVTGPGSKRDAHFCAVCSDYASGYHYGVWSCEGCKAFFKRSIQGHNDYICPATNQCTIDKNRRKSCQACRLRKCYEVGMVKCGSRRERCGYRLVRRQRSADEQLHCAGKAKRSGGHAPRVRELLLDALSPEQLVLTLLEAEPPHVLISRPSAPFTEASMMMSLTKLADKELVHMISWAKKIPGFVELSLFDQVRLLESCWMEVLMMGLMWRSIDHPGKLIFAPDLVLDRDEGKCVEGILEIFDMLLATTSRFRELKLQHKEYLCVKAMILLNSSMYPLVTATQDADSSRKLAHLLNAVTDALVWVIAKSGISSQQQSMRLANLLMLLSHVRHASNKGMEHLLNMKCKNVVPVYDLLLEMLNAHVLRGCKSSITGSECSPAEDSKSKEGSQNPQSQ

[3] = target: Estrogen receptor (Homo sapiens) (UniProt Q92731+P03372); assay: Ratio of RBA for human estrogen receptor alpha to RBA for human estrogen receptor beta; format: protein assay
Sequence of Estrogen receptor (Homo sapiens) (UniProt Q92731+P03372) (Q92731 whole entry, looked up, one chain of several): as the sequence (Q92731 whole entry) above

[4] = target: T1, Estrogen receptor (Homo sapiens); assay: Activity at ERalpha in human HEC1 cells assessed as antagonism of estradiol-activated transcription activation relative to estradiol; format: functional, cell-based; conditions: HEC-1
Summary of the method: (§1)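 HEC-1 cells kept in phenol red MEM with 5% calf serum plus 5% fetal calf serum, then plated in phenol red-free Improved MEM with 5% charcoal dextran-treated calf serum. Lipofectin transfection for 5 h at 37 °C with full-length human ERα or ERβ vector, 2ERE-pS2-Luc and pCMV β-galactosidase control. Ligand, 10^-8 to 10^-5 M, given with 1 nM estradiol for 24 h. Luciferase read, as percent of 10^-9 M estradiol alone. Two or more experiments.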

[5] = target: Estrogen receptor beta (Homo sapiens) (UniProt Q92731); assay: Activity at ERbeta in human HEC1 cells assessed as antagonism of estradiol-activated transcription activation relative to estradiol; format: functional, cell-based; conditions: HEC-1; summary of the method: as §1

RBA [1]	RBA [2]	Ratio [3]	Activity [4]	Activity [5]	SMILES
2.2%	0.16%	14	–	–	O=S(=O)(Oc1ccc(O)cc1)C1CC2OC1C(c1ccc(O)cc1)=C2c1ccc(O)cc1 (configuration not stated)
0.069%	0.037%	1.9	–	–	O=S(=O)(c1ccccc1)C1CC2OC1C(c1cccc(O)c1)=C2c1ccc(O)cc1 (configuration not stated)
4.1%	–	–	–	–	O=S(=O)(Oc1ccccc1)[C@H]1CC2OC1C(c1ccc(O)cc1)=C2c1ccc(O)cc1 (stereo in doubt; endo)
–	–	–	Active	Active	O=S(=O)(Oc1ccccc1)[C@H]1CC2OC1C(c1ccc(O)cc1)=C2c1ccc(O)cc1 (stereo in doubt; exo)
0.1%	0.077%	1.3	–	–	CCS(=O)(=O)C1CC2OC1C(c1ccc(O)cc1)=C2c1ccc(O)cc1 (configuration not stated)
0.32%	0.1%	3.3	–	–	COc1ccc(OS(=O)(=O)C2CC3OC2C(c2ccc(O)cc2)=C3c2ccc(O)cc2)cc1 (configuration not stated)
0.64%	0.059%	11	Active	Active	O=S(=O)(c1ccccc1)C1CC2OC1C(c1ccc(O)cc1)=C2c1ccc(O)cc1 (configuration not stated)

The remaining lines, values behind:

SMILES	RBA [1]	RBA [2]	Ratio [3]	Activity [4]	Activity [5]
COc1ccc(C2=C(c3ccc(O)cc3)C3CC(S(=O)(=O)c4ccccc4)C2O3)cc1 (configuration not stated)	0.068%	0.066%	1	–	–
COC(=O)C1=C(C(=O)OC)C2OC1C(c1ccc(O)cc1)=C2c1ccc(O)cc1	0.009%	0.006%	1.5	–	–
O=S(=O)(Oc1ccccc1)C1CC2OC1C(c1cccc(O)c1)=C2c1ccc(O)cc1 (configuration not stated)	0.9%	0.21%	4.3	–	–
O=C1C2C3OC(C(c4ccc(O)cc4)=C3c3ccc(O)cc3)C2C(=O)N1c1ccccc1 (configuration not stated)	0.013%	0.017%	0.77	–	–
CCOC(=O)C1C2OC(C(c3ccc(O)cc3)=C2c2ccc(O)cc2)C1C(=O)OCC (configuration not stated)	0.021%	0.036%	0.58	–	–
CN1C(=O)C2C3OC(C(c4ccc(O)cc4)=C3c3ccc(O)cc3)C2C1=O (configuration not stated)	0.02%	0.025%	0.8	–	–
O=S(=O)(Oc1ccccc1)C1CC2OC1C(c1ccccc1)=C2c1ccccc1 (configuration not stated)	0.068%	0.12%	0.57	–	–
COc1ccc(C2=C(c3ccc(O)cc3)C3CC(S(=O)(=O)Oc4ccccc4)C2O3)cc1 (configuration not stated)	0.98%	0.11%	8.9	–	–
COC(=O)C1=C(c2ccccc2)C2OC1C(c1ccccc1)=C2c1ccccc1 (configuration not stated)	0.007%	0.024%	0.29	–	–
COC(=O)C1=C(c2ccc(O)cc2)C2OC1C(c1ccccc1)=C2c1ccccc1 (configuration not stated)	0.012%	0.031%	0.39	–	–
O=S(=O)(Oc1ccc(O)cc1)[C@H]1CC2OC1C(c1ccccc1)=C2c1ccccc1 (stereo in doubt; exo)	0.022%	0.027%	0.82	–	–
O=S(=O)(Oc1ccc(O)cc1)[C@H]1CC2OC1C(c1ccccc1)=C2c1ccccc1 (stereo in doubt; endo)	0.025%	0.029%	0.86	–	–
O=C1OC(=O)C2C3OC(C(c4ccccc4)=C3c3ccccc3)C12 (configuration not stated)	0.014%	0.02%	0.7	–	–
O=S(=O)(c1ccccc1)C1CC2OC1C(c1ccccc1)=C2c1ccccc1 (configuration not stated)	0.008%	0.013%	0.62	–	–
